Data set [1] has as its system Human immunodeficiency virus 1. Description: Antiviral activity against HIV 1 in HeLa-CD4/CCR5 cells assessed as inhibition of viral infectivity after 48 hrs by MAGI assay. As to conditions: Human immunodeficiency virus 1, MAGI-CCR5, 48 h. The data set is classed as functional, organism-based. The method in brief:
(§1)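 HeLa-CD4/CCR5-LTR/β-gal target cells at 10⁴ cells/well, plated the day before infection; inoculated with virus at 60 MAGI U/well and cultured with graded compound concentrations in fresh medium. After 48 h, X-Gal-stained blue cells were counted per well. EC50 (50% block of infection) was interpolated from the two concentrations bracketing 50% inhibition; three independent experiments.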

Another data set has as its system HeLa. Description: Cytotoxicity against human HeLa cells expressing CD4/CCR5 at 10 uM. The data set is classed as cell-based.
The test system of data set [2] is Human immunodeficiency virus 1. The data set is described as follows: Antiviral activity against HIV 1 NL4-3 in HeLa-CD4/CCR5 cells assessed as inhibition of viral infectivity after 48 hrs by MAGI assay. The data set is classed as functional, organism-based. As to conditions: Human immunodeficiency virus 1, NL4-3, MAGI-CCR5, 48 h. The method in brief: as §1
In data set [3] the test system is Human immunodeficiency virus 2. The data set is described as follows: Antiviral activity against HIV 2 ROD in HeLa-CD4/CCR5 cells assessed as inhibition of viral infectivity after 48 hrs by MAGI assay. The data set is classed as functional, organism-based. Particulars: Human immunodeficiency virus 2, ISOLATE ROD, MAGI-CCR5, 48 h. The method in brief: as §1
Data set [4] concerns Human immunodeficiency virus 1. The data set is described as follows: Ratio of PD 404182 EC50 to compound EC50 for HIV 1 NL4-3 in HeLa-CD4/CCR5 cells assessed as inhibition of viral infectivity after 48 hrs by MAGI assay. The data set is classed as functional.
Data set [5] concerns Human immunodeficiency virus 2. Description: Ratio of PD 404182 EC50 to compound EC50 for HIV 2 ROD in HeLa-CD4/CCR5 cells assessed as inhibition of viral infectivity after 48 hrs by MAGI assay. The data set is classed as functional, ISOLATE ROD.
The test system of data set [6] is Human immunodeficiency virus 1. Description: Antiviral activity against HIV 1 BaL in HeLa-CD4/CCR5 cells assessed as inhibition of viral infectivity after 48 hrs by MAGI assay. The data set is classed as functional, organism-based. Particulars: Human immunodeficiency virus 1, BaL, MAGI-CCR5, 48 h. The method in brief:
as §1

Data set [7] relates to Human immunodeficiency virus 2. The data set is described as follows: Ratio of PD 404182 EC50 to compound EC50 for HIV 2 EHO in HeLa-CD4/CCR5 cells assessed as inhibition of viral infectivity after 48 hrs by MAGI assay. In kind it is functional.
Data set [8] has as its system Human immunodeficiency virus 1. The data set is described as follows: Ratio of PD 404182 EC50 to compound EC50 for HIV 1 BaL in HeLa-CD4/CCR5 cells assessed as inhibition of viral infectivity after 48 hrs by MAGI assay. In kind it is functional.
The subject of data set [9] is Human immunodeficiency virus 2. Description: Antiviral activity against HIV 2 EHO in HeLa-CD4/CCR5 cells assessed as inhibition of viral infectivity after 48 hrs by MAGI assay. The data set is classed as functional, organism-based. As to conditions: Human immunodeficiency virus 2, EHO, MAGI-CCR5, 48 h. The method in brief: as §1
The nature of data set [10]: Cytotoxicity against human HeLa cells expressing CD4/CCR5. The data set is classed as cell-based.
A short description of data set [11]: Therapeutic index, ratio of CC50 for HeLa-CD4/CCR5 cells to EC50 for HIV 1 in HeLa-CD4/CCR5 cells assessed as inhibition of viral infectivity. In kind it is cell-based. As to conditions: human, read-out: Ratio CC50/EC50.

pEC50: −log10 of the molar value.

What is called pEC50 is the negative decadic logarithm of the EC50, by convention in mol/L. Regarding `N=C1Sc2cc(-c3ccncc3)ccc2C2=NCCCN12`, the pEC50 in data set [1] is 6.27.
On the same count and under the same terms, the same measure for `N=C1Sc2cc(-c3ccccc3-c3ccccc3)ccc2C2=NCCCN12`: 6.49.
In the case of `COC(=O)c1cccc(-c2ccc3c(c2)SC(=N)N2CCCN=C32)c1`, the pEC50 in data set [1] is 6.41.
Regarding `N=C1Sc2cc(Br)ccc2C2=NCC3(CCN(C(N)=O)CC3)CN12`, the pEC50 in [1] was below 5.00.
`N=C1Sc2cc(-c3ccc(C(N)=O)cc3)ccc2C2=NCCCN12`: the pEC50 in data set [1] was 5.06.
In the case of `COC(=O)c1ccc(-c2ccc3c(c2)SC(=N)N2CCCN=C32)cc1`, the pEC50 in [1] was 6.09.
The same measure, in the same setting: the value for `N=C1Sc2cc(-c3cccc([N+](=O)[O-])c3)ccc2C2=NCCCN12` was 5.90; that for `N=C1Sc2cc(-c3cccc(-c4ccccc4)c3)ccc2C2=NCCCN12` was 5.87; that for `N=C1Sc2cc(Br)ccc2C2=NCCCN12` was 6.60.
For the compound `COc1cc(-c2ccc3c(c2)SC(=N)N2CCCN=C32)cc(OC)c1OC`, in data set [1], the pEC50 is 6.60.
With `COc1ccc(-c2ccc3c(c2)SC(=N)N2CCCN=C32)cc1OC`, the pEC50 in data set [1] was 6.57.
Regarding `N=C1Sc2cc(-c3ccc4ncccc4c3)ccc2C2=NCCCN12`, the pEC50 in [1] was 6.60.
As to `N=C1Sc2cc(-c3ccccc3)ccc2C2=NCCCN12`, in data set [1], the pEC50 was 6.62.
In the case of `N=C1Sc2cc(-c3ccc4c(C(=O)C(F)(F)F)c[nH]c4c3)ccc2C2=NCCCN12`, the pEC50 in data set [1] was below 6.00. The Activity entry in the data set with HeLa was “Toxic”.
For `CC(C)Oc1cccc(-c2ccc3c(c2)SC(=N)N2CCCN=C32)c1`, the pEC50 in [1] is 6.49.
On to `N=C1Sc2cc(-c3ccc(OC(F)(F)F)cc3)ccc2C2=NCCCN12`, for which the pEC50 in data set [1] was 6.42.
For the compound `N=C1Sc2cc(-c3cc4ccccc4s3)ccc2C2=NCCCN12`, in data set [1], the pEC50 is 6.59.
Same read-out and setting: the value for `N=C1Sc2cc(-n3ccnc3)ccc2C2=NCCCN12` was 5.29; that for `N=C1Sc2cc(-n3cccn3)ccc2C2=NCCCN12` was 6.38; that for `N=C1Sc2cc(-c3ccc4c(c3)OCCO4)ccc2C2=NCCCN12` was 6.59.
For the compound `CC(O)c1cccc(-c2ccc3c(c2)SC(=N)N2CCCN=C32)c1` (racemic), in [1], the pEC50 was 5.92.
For `N=C1Sc2cc(-c3ccc4[nH]cc(C(=O)C(F)(F)F)c4c3)ccc2C2=NCCCN12`, the pEC50 in [1] was below 6.00. Further, in the data set with HeLa, the Activity entry is “Toxic”.
As to `N=C1Sc2cc(-c3ccc4c(c3)OCO4)ccc2C2=NCCCN12`, the pEC50 in data set [1] is 6.82; in [2], 6.64; in data set [3], 7.00; in data set [6] it was 6.89; in [9], 6.85. Also, the “Ratio EC50” value in data set [4] is 2; in data set [5] it was 3; in data set [7], 2; in [8] it was 3.
For the compound `COc1ccc(-c2ccc3c(c2)SC(=N)N2CCCN=C32)cc1`, in data set [1], the pEC50 is 6.62.
On to `CC1(C)CN=C2c3ccccc3SC(=N)N2C1`, for which the pEC50 in data set [1] is 6.62.
With `N#Cc1ccc(-c2ccc3c(c2)SC(=N)N2CCCN=C32)cc1`, in data set [1], the pEC50 is 6.36.
As to `N=C1Sc2cc(Br)ccc2C2=NCC3(CCOCC3)CN12`, in [1], the pEC50 is 5.76.
Still for that read-out and setting: the same measure for `N#Cc1cccc(-c2ccc3c(c2)SC(=N)N2CCCN=C32)c1`: 5.93; for `COc1ccccc1-c1ccc2c(c1)SC(=N)N1CCCN=C21`: 6.39; for `N=C1Sc2cc(-c3cc4ccccc4o3)ccc2C2=NCCCN12`: 6.70.
Consider `COc1ccc(CN2CCC3(CC2)CN=C2c4ccc(Br)cc4SC(=N)N2C3)cc1`, for which the pEC50 in data set [1] is 5.84.
On the same count and under the same terms, the value for `CS(=O)(=O)Nc1cccc(-c2ccc3c(c2)SC(=N)N2CCCN=C32)c1` was below 5.00; that for `COc1cccc(-c2ccc3c(c2)SC(=N)N2CCCN=C32)c1` was 6.82.
For the compound `CC(=O)Nc1cccc(-c2ccc3c(c2)SC(=N)N2CCCN=C32)c1`, in [1], the pEC50 is below 5.00.
Same read-out and setting: the same measure for `COC(=O)N1CCC2(CC1)CN=C1c3ccc(Br)cc3SC(=N)N1C2`: 6.36; for `N=C1Sc2cc(-c3ccco3)ccc2C2=NCCCN12`: 6.59.
Turning to `COc1ccc(Cl)cc1-c1ccc2c(c1)SC(=N)N1CCCN=C21`, the pEC50 in [1] is 6.32.
In the case of `N=C1Sc2cc(Br)ccc2C2=NCC3(CCCCC3)CN12`, the pEC50 in data set [1] was 6.60.
In general, CC50 refers to the concentration at which the toxic effect on the cells reaches its halfway point. The low end stands for greater toxicity to the cells, the high end for lower toxicity to the cells. `N=C1Sc2ccccc2C2=NCCCN12`: the pEC50 in data set [1] was 6.36; in data set [2], 6.42; in [3], 6.52; in data set [6], 6.43; in data set [9], 6.51. In addition, the CC50 in data set [10] was above 100000 nM. For the same compound, the selectivity ratio in [11] was above 200.
Consider `N=C1Sc2cc(-c3cccc(O)c3)ccc2C2=NCCCN12`, for which the pEC50 in [1] was 5.58.
The same measure, in the same setting: the same measure for `CC(=O)N1CCC2(CC1)CN=C1c3ccc(Br)cc3SC(=N)N1C2`: 5.56; for `N=C1Sc2cc(-c3cccnc3)ccc2C2=NCCCN12`: 6.35.
`COc1ccc(-c2ccc3c(c2)SC(=N)N2CCCN=C32)cc1Cl`: in [1], the pEC50 was 6.49.
As for `N=C1Sc2cc(-c3cccc4ccccc34)ccc2C2=NCCCN12`, the pEC50 in data set [1] is 6.41.
Take `N=C1Sc2cc(-c3ccc(C(F)(F)F)cc3)ccc2C2=NCCCN12`: the pEC50 in data set [1] is 6.26.
Same read-out and setting: the value for `CSc1ccc(-c2ccc3c(c2)SC(=N)N2CCCN=C32)cc1` was 6.70; that for `N=C1Sc2cc(-c3ccc4ccccc4c3)ccc2C2=NCCCN12` was 6.70.
On the same count and under the same terms, the value for `N=C1Sc2cc(-c3ccsc3)ccc2C2=NCCCN12` was 6.66; that for `CS(=O)(=O)N1CCC2(CC1)CN=C1c3ccc(Br)cc3SC(=N)N1C2` was 5.74.
As to `N=C1Sc2cc(-c3ccc([N+](=O)[O-])cc3)ccc2C2=NCCCN12`, the pEC50 in data set [1] was 6.34.

Source of the values: ChEMBL document CHEMBL2157882, “Structure-activity relationship study of pyrimido[1,2-c][1,3]benzothiazin-6-imine derivatives for potent anti-HIV agents” (Bioorg Med Chem, 2012).
